According to ChEMBL document CHEMBL4689842, “EUbOPEN Chemogenomics Library wave 1” (2021):

Test system: HEK-293T
Assay: Multiplex assay against HEK293T;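 for Population Tubulin-Different-Phenotype (%): share of the cells with healthy nuclei that show this phenotype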
Assay type: toxicity, cell-based
Settings: human
In short: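 Per cents of healthy-nucleus cells form the tubulin, mitochondrial-mass and membrane-permeability phenotype values. Live cells were stained at seeding with Hoechst33342, BioTracker Green Microtubule Cytoskeleton Dye, MitoTracker Red and Annexin V Alexa Fluor 680. After compound addition they were imaged on a CQ1 microscope at 37°C and 5% CO2, and CellPathfinder machine-learning gating split them into Hoechst high-intensity objects or normal cells, normal cells into healthy, pyknosed or fragmented nuclei, and pyknosed cells into mitotic or apoptotic.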

[1] = 12 h, 1 µM, compound concentration 1 uM, replicate 1
[2] = 12 h, 1 µM, compound concentration 1 uM, replicate 2
[3] = 12 h, 10 µM, compound concentration 10 uM, replicate 1
[4] = 12 h, 10 µM, compound concentration 10 uM, replicate 2
[5] = 24 h, 1 µM, compound concentration 1 uM, replicate 1
[6] = 24 h, 1 µM, compound concentration 1 uM, replicate 2
[7] = 24 h, 10 µM, compound concentration 10 uM, replicate 1
[8] = 24 h, 10 µM, compound concentration 10 uM, replicate 2
[9] = 48 h, 1 µM, compound concentration 1 uM, replicate 1
[10] = 48 h, 1 µM, compound concentration 1 uM, replicate 2
[11] = 48 h, 10 µM, compound concentration 10 uM, replicate 1
[12] = 48 h, 10 µM, compound concentration 10 uM, replicate 2

CCCn1c(=O)c2[nH]c(-c3cnn(Cc4cccc(C(F)(F)F)c4)c3)nc2n(CC)c1=O [GS 6201]
Population Apoptotic (%) [1]: 48%
Population Fragmented Nuclei (%) [1]: 14%
Population Healthy Nuclei (%) [1]: 15%
Population Hoechst High Intensity Objects (%) [1]: 18%
Population Membrane Permeable-Phenotype (%) [1]: 2%
Population Mitochondria Different-Phenotype (%) [1]: 83%
Population Mitotic Cells (%) [1]: 51%
Population Normal (%) [1]: 81%
Population Pyknosed Nuclei (%) [1]: 69%
Population Tubulin-Different-Phenotype (%) [1]: 67%
Total Cell Count [1]: 294
Population Apoptotic (%) [2]: 9%
Population Fragmented Nuclei (%) [2]: 7%
Population Healthy Nuclei (%) [2]: 43%
Population Hoechst High Intensity Objects (%) [2]: 5%
Population Membrane Permeable-Phenotype (%) [2]: 10%
Population Mitochondria Different-Phenotype (%) [2]: 9%
Population Mitotic Cells (%) [2]: 90%
Population Normal (%) [2]: 94%
Population Pyknosed Nuclei (%) [2]: 49%
Population Tubulin-Different-Phenotype (%) [2]: 22%
Total Cell Count [2]: 239
Population Apoptotic (%) [3]: 46%
Population Fragmented Nuclei (%) [3]: 28%
Population Healthy Nuclei (%) [3]: 13%
Population Hoechst High Intensity Objects (%) [3]: 25%
Population Membrane Permeable-Phenotype (%) [3]: 0%
Population Mitochondria Different-Phenotype (%) [3]: 80%
Population Mitotic Cells (%) [3]: 53%
Population Normal (%) [3]: 74%
Population Pyknosed Nuclei (%) [3]: 58%
Population Tubulin-Different-Phenotype (%) [3]: 83%
Total Cell Count [3]: 316
Population Apoptotic (%) [4]: 8%
Population Fragmented Nuclei (%) [4]: 4%
Population Healthy Nuclei (%) [4]: 45%
Population Hoechst High Intensity Objects (%) [4]: 2%
Population Membrane Permeable-Phenotype (%) [4]: 7%
Population Mitochondria Different-Phenotype (%) [4]: 25%
Population Mitotic Cells (%) [4]: 91%
Population Normal (%) [4]: 97%
Population Pyknosed Nuclei (%) [4]: 49%
Population Tubulin-Different-Phenotype (%) [4]: 31%
Total Cell Count [4]: 325
Population Apoptotic (%) [5]: 52%
Population Fragmented Nuclei (%) [5]: 19%
Population Healthy Nuclei (%) [5]: 10%
Population Hoechst High Intensity Objects (%) [5]: 23%
Population Membrane Permeable-Phenotype (%) [5]: 0%
Population Mitochondria Different-Phenotype (%) [5]: 75%
Population Mitotic Cells (%) [5]: 47%
Population Normal (%) [5]: 76%
Population Pyknosed Nuclei (%) [5]: 70%
Population Tubulin-Different-Phenotype (%) [5]: 66%
Total Cell Count [5]: 303
Population Apoptotic (%) [6]: 13%
Population Fragmented Nuclei (%) [6]: 5%
Population Healthy Nuclei (%) [6]: 64%
Population Hoechst High Intensity Objects (%) [6]: 1%
Population Membrane Permeable-Phenotype (%) [6]: 11%
Population Mitochondria Different-Phenotype (%) [6]: 12%
Population Mitotic Cells (%) [6]: 86%
Population Normal (%) [6]: 98%
Population Pyknosed Nuclei (%) [6]: 29%
Population Tubulin-Different-Phenotype (%) [6]: 28%
Total Cell Count [6]: 288
Population Apoptotic (%) [7]: 47%
Population Fragmented Nuclei (%) [7]: 35%
Population Healthy Nuclei (%) [7]: 18%
Population Hoechst High Intensity Objects (%) [7]: 24%
Population Membrane Permeable-Phenotype (%) [7]: 4%
Population Mitochondria Different-Phenotype (%) [7]: 84%
Population Mitotic Cells (%) [7]: 52%
Population Normal (%) [7]: 75%
Population Pyknosed Nuclei (%) [7]: 46%
Population Tubulin-Different-Phenotype (%) [7]: 72%
Total Cell Count [7]: 314
Population Apoptotic (%) [8]: 17%
Population Fragmented Nuclei (%) [8]: 3%
Population Healthy Nuclei (%) [8]: 63%
Population Hoechst High Intensity Objects (%) [8]: 1%
Population Membrane Permeable-Phenotype (%) [8]: 8%
Population Mitochondria Different-Phenotype (%) [8]: 17%
Population Mitotic Cells (%) [8]: 82%
Population Normal (%) [8]: 98%
Population Pyknosed Nuclei (%) [8]: 32%
Population Tubulin-Different-Phenotype (%) [8]: 35%
Total Cell Count [8]: 424
Population Apoptotic (%) [9]: 55%
Population Fragmented Nuclei (%) [9]: 27%
Population Healthy Nuclei (%) [9]: 6%
Population Hoechst High Intensity Objects (%) [9]: 19%
Population Membrane Permeable-Phenotype (%) [9]: 0%
Population Mitochondria Different-Phenotype (%) [9]: 29%
Population Mitotic Cells (%) [9]: 44%
Population Normal (%) [9]: 80%
Population Pyknosed Nuclei (%) [9]: 65%
Population Tubulin-Different-Phenotype (%) [9]: 47%
Total Cell Count [9]: 303
Population Apoptotic (%) [10]: 14%
Population Fragmented Nuclei (%) [10]: 5%
Population Healthy Nuclei (%) [10]: 81%
Population Hoechst High Intensity Objects (%) [10]: 3%
Population Membrane Permeable-Phenotype (%) [10]: 7%
Population Mitochondria Different-Phenotype (%) [10]: 3%
Population Mitotic Cells (%) [10]: 85%
Population Normal (%) [10]: 96%
Population Pyknosed Nuclei (%) [10]: 13%
Population Tubulin-Different-Phenotype (%) [10]: 12%
Total Cell Count [10]: 506
Population Apoptotic (%) [11]: 53%
Population Fragmented Nuclei (%) [11]: 44%
Population Healthy Nuclei (%) [11]: 11%
Population Hoechst High Intensity Objects (%) [11]: 24%
Population Membrane Permeable-Phenotype (%) [11]: 0%
Population Mitochondria Different-Phenotype (%) [11]: 62%
Population Mitotic Cells (%) [11]: 46%
Population Normal (%) [11]: 75%
Population Pyknosed Nuclei (%) [11]: 44%
Population Tubulin-Different-Phenotype (%) [11]: 59%
Total Cell Count [11]: 325
Population Apoptotic (%) [12]: 18%
Population Fragmented Nuclei (%) [12]: 5%
Population Healthy Nuclei (%) [12]: 83%
Population Hoechst High Intensity Objects (%) [12]: 4%
Population Membrane Permeable-Phenotype (%) [12]: 5%
Population Mitochondria Different-Phenotype (%) [12]: 8%
Population Mitotic Cells (%) [12]: 81%
Population Normal (%) [12]: 95%
Population Pyknosed Nuclei (%) [12]: 10%
Population Tubulin-Different-Phenotype (%) [12]: 31%
Total Cell Count [12]: 739

CCn1cc(-c2ccnc3[nH]c(-c4cccc(CN(C)C)c4)cc23)c(-c2ccc(NC(=O)N(C)C)cc2)n1 [GSK-1070916]
Population Apoptotic (%) [1]: 17%
Population Fragmented Nuclei (%) [1]: 16%
Population Healthy Nuclei (%) [1]: 64%
Population Hoechst High Intensity Objects (%) [1]: 11%
Population Membrane Permeable-Phenotype (%) [1]: 16%
Population Mitochondria Different-Phenotype (%) [1]: 9%
Population Mitotic Cells (%) [1]: 82%
Population Normal (%) [1]: 88%
Population Pyknosed Nuclei (%) [1]: 18%
Population Tubulin-Different-Phenotype (%) [1]: 18%
Total Cell Count [1]: 676
Population Apoptotic (%) [2]: 8%
Population Fragmented Nuclei (%) [2]: 6%
Population Healthy Nuclei (%) [2]: 84%
Population Hoechst High Intensity Objects (%) [2]: 2%
Population Membrane Permeable-Phenotype (%) [2]: 9%
Population Mitochondria Different-Phenotype (%) [2]: 13%
Population Mitotic Cells (%) [2]: 91%
Population Normal (%) [2]: 97%
Population Pyknosed Nuclei (%) [2]: 8%
Population Tubulin-Different-Phenotype (%) [2]: 36%
Total Cell Count [2]: 1405
Population Apoptotic (%) [3]: 28%
Population Fragmented Nuclei (%) [3]: 14%
Population Healthy Nuclei (%) [3]: 49%
Population Hoechst High Intensity Objects (%) [3]: 24%
Population Membrane Permeable-Phenotype (%) [3]: 16%
Population Mitochondria Different-Phenotype (%) [3]: 32%
Population Mitotic Cells (%) [3]: 71%
Population Normal (%) [3]: 75%
Population Pyknosed Nuclei (%) [3]: 35%
Population Tubulin-Different-Phenotype (%) [3]: 91%
Total Cell Count [3]: 688
Population Apoptotic (%) [4]: 8%
Population Fragmented Nuclei (%) [4]: 1%
Population Healthy Nuclei (%) [4]: 81%
Population Hoechst High Intensity Objects (%) [4]: 10%
Population Membrane Permeable-Phenotype (%) [4]: 14%
Population Mitochondria Different-Phenotype (%) [4]: 37%
Population Mitotic Cells (%) [4]: 91%
Population Normal (%) [4]: 89%
Population Pyknosed Nuclei (%) [4]: 17%
Population Tubulin-Different-Phenotype (%) [4]: 99%
Total Cell Count [4]: 1174
Population Apoptotic (%) [5]: 15%
Population Fragmented Nuclei (%) [5]: 13%
Population Healthy Nuclei (%) [5]: 73%
Population Hoechst High Intensity Objects (%) [5]: 8%
Population Membrane Permeable-Phenotype (%) [5]: 18%
Population Mitochondria Different-Phenotype (%) [5]: 6%
Population Mitotic Cells (%) [5]: 84%
Population Normal (%) [5]: 91%
Population Pyknosed Nuclei (%) [5]: 12%
Population Tubulin-Different-Phenotype (%) [5]: 37%
Total Cell Count [5]: 672
Population Apoptotic (%) [6]: 3%
Population Fragmented Nuclei (%) [6]: 9%
Population Healthy Nuclei (%) [6]: 85%
Population Hoechst High Intensity Objects (%) [6]: 5%
Population Membrane Permeable-Phenotype (%) [6]: 12%
Population Mitochondria Different-Phenotype (%) [6]: 3%
Population Mitotic Cells (%) [6]: 96%
Population Normal (%) [6]: 94%
Population Pyknosed Nuclei (%) [6]: 5%
Population Tubulin-Different-Phenotype (%) [6]: 43%
Total Cell Count [6]: 1602
Population Apoptotic (%) [7]: 31%
Population Fragmented Nuclei (%) [7]: 17%
Population Healthy Nuclei (%) [7]: 57%
Population Hoechst High Intensity Objects (%) [7]: 33%
Population Membrane Permeable-Phenotype (%) [7]: 9%
Population Mitochondria Different-Phenotype (%) [7]: 42%
Population Mitotic Cells (%) [7]: 68%
Population Normal (%) [7]: 66%
Population Pyknosed Nuclei (%) [7]: 24%
Population Tubulin-Different-Phenotype (%) [7]: 89%
Total Cell Count [7]: 562
Population Apoptotic (%) [8]: 10%
Population Fragmented Nuclei (%) [8]: 3%
Population Healthy Nuclei (%) [8]: 84%
Population Hoechst High Intensity Objects (%) [8]: 17%
Population Membrane Permeable-Phenotype (%) [8]: 18%
Population Mitochondria Different-Phenotype (%) [8]: 39%
Population Mitotic Cells (%) [8]: 89%
Population Normal (%) [8]: 82%
Population Pyknosed Nuclei (%) [8]: 11%
Population Tubulin-Different-Phenotype (%) [8]: 98%
Total Cell Count [8]: 1112
